Experimental data taken from ChEMBL document CHEMBL2057186, “Application of the bicyclo[1.1.1]pentane motif as a nonclassical phenyl ring bioisostere in the design of a potent and orally active γ-secretase inhibitor” (J Med Chem, 2012).
Values after ≈ are worked out from the molar mass of the structure shown.

Experiments:
Gamma-secretase = test: Inhibition of gamma secretase-mediated amyloid beta42 production in human H4 cells expressing human wild-type APP
[1] = Apparent permeability from apical to basal side of dog RRCK cells; type: ADME, cell-based, Canis lupus familiaris, MDCKII-LE; settings: for Papp A→B: MDCK
Method in brief: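 Absorptive (A to B) permeability was measured in RRCK cells, a Madin–Darby canine kidney subline isolated for low transporter activity. It estimates intrinsic passive permeability.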

[2] = Kinetic solubility of the solubility of the compound at pH 6.5; type: physicochemical; settings: buffer, read-out: Kinetic_solubility
Method in brief: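 Kinetic solubility was measured in aqueous buffer at pH 6.5.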

Homo sapiens = organism: Homo sapiens; test: Selectivity for human gamma-seretase over notch signalling protein
P-gp = test: Efflux ratio of apparent permeability from basal to apical side to apical to basal side of MDCK cells expressing human P-gp; type: ADME, cell-based, Canis lupus familiaris; settings: dog, MDCK-MDR1
Method in brief: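 Monolayers were MDCK cells transfected with the human P-glycoprotein (MDR1) gene. Permeability was measured basolateral-to-apical and apical-to-basolateral, and the BA/AB ratio was reported.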

| SMILES | IC50 (Gamma-secretase) [nM] | Papp A→B [1] [×10⁻⁶ cm/s] | solubility kinetic [2] [µM] | Selectivity Index (Homo sapiens) | efflux ratio (P-gp) | Papp ([1]; mdckii-le) [×10⁻⁶ cm/s] |
| --- | --- | --- | --- | --- | --- | --- |
| N#CCCN([C@H](CCC(F)(F)F)C(N)=O)S(=O)(=O)c1ccc(Cl)cc1 | 22.5 | 10.2 |  |  |  |  |
| C[C@]1(C#N)C[C@H](CN([C@H](CCC(F)(F)F)C(N)=O)S(=O)(=O)c2ccc(Cl)cc2)C1 | 58.7 | 21.8 |  |  |  |  |
| NC(=O)[C@@H](CCC(F)(F)F)N(CCc1ncon1)S(=O)(=O)c1ccc(Cl)cc1 | 24.4 | 29.6 |  |  |  |  |
| N#C[C@@H]1C[C@H]1CN([C@H](CCC(F)(F)F)C(N)=O)S(=O)(=O)c1ccc(Cl)cc1 | 14.7 | 9.94 |  |  |  |  |

These reach a lower IC50 (Gamma-secretase). Values come first.

| IC50 (Gamma-secretase) [nM] | Papp A→B [1] [×10⁻⁶ cm/s] | solubility kinetic [2] [µM] | Selectivity Index (Homo sapiens) | efflux ratio (P-gp) | Papp ([1]; mdckii-le) [×10⁻⁶ cm/s] | SMILES |
| --- | --- | --- | --- | --- | --- | --- |
| 7.47 | 25.7 |  |  |  |  | C[C@]1(C#N)C[C@@H](CN([C@H](CCC(F)(F)F)C(N)=O)S(=O)(=O)c2ccc(Cl)cc2)C1 |
| 1.04 | 19.7 | 44.5 (≈ 20.5 µg/mL) | 570 | 2.05 |  | N#Cc1ccc(CN([C@H](CCC(F)(F)F)C(N)=O)S(=O)(=O)c2ccc(Cl)cc2)cc1 |
| 11.1 | 24 |  |  |  |  | N#CCCCCN([C@H](CCC(F)(F)F)C(N)=O)S(=O)(=O)c1ccc(Cl)cc1 |
| 9.6 | 29.9 |  |  |  |  | N#CC1(CN([C@H](CCC(F)(F)F)C(N)=O)S(=O)(=O)c2ccc(Cl)cc2)CC1 |
| 6.92 | 21.5 |  |  |  |  | N#C[C@H]1C[C@@H]1CN([C@H](CCC(F)(F)F)C(N)=O)S(=O)(=O)c1ccc(Cl)cc1 |
| 4.11 |  |  |  |  | 14.6 | N#C[C@H]1CC[C@H](CN([C@H](CCC(F)(F)F)C(N)=O)S(=O)(=O)c2ccc(Cl)cc2)CC1 (stereo in doubt; 20) |
